The other results are listed elsewhere or left out. Unmarked numbers belong to inactive results. The source made the active and inactive calls.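 How the source made its calls, unless noted: active means primary screen active, with duplicate mean exceeding buffer control mean plus 3 SD of buffer wells (cut at about 28% in these data); inactive means the rest.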
Experiments:
[1] = biological target: Potassium voltage-gated channel subfamily KQT member 1 (Homo sapiens) (UniProt P51787); test: KCNQ1 potassium channel inhibitors, confirmation, cell-based, Tl flux, duplicate (AID 588353); details: KCNQ1 cell line, FluxOR thallium flux fluorescence, at 10 µM, active compounds read high;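 further: 0% = buffer control ratio and 100% = XE991 inhibitor control ratio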
Outline: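 Material: stable KCNQ1-expressing CHO cell line. Incubation: compound exposure 20 min at room temperature. Replication: duplicates, mean used. Control set: buffer and XE991. Evaluation: percent inhibition relative to buffer and XE991. Reagent: Tl2SO4 plus K2SO4 stimulus, each 12.5 mM in 5x stock. Measured by: thallium-sensitive FluxOR dye fluorescence.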

[2] = thallium flux effects in parental CHO cells, counter-screen for KCNQ1 inhibitor project, cell-based, Tl flux (AID 588366;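 active means mean of duplicate thallium-flux fluorescence ratios in parental host cells more than 5 SD below the buffer control mean, cut at about 0.38 in these data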;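 further: ratio is peak minus minimum fluorescence divided by baseline fluorescence; actives read low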); details: parental CHO-K1, FluxOR thallium flux fluorescence ratio; at 10 µM; active compounds read low; zero means no signal rise above baseline
Outline: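 material = parental CHO-K1 cells lacking KCNQ1 channel expression | schedule = FluxOR dye loading 90 min, compound exposure 20 min, room temperature | technique = kinetic Tl+ flux fluorescence with FluxOR dye | controls = assay buffer-only wells as negative controls | replicates = each compound tested in duplicate wells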

[3] = biological target: Potassium voltage-gated channel subfamily KQT member 1 (Homo sapiens) (UniProt P51787); test: KCNQ1 channel inhibitors, confirmation, orthogonal assay, cell-based, automated electrophysiology (AID 624120;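 active means KCNQ1 current drop exceeding 3 SD of negative control wells, seen in both duplicate runs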); details: KCNQ1-CHO cells, automated patch clamp current; at 10 µM
Outline: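 System: KCNQ1-expressing CHO cells; Medium: external buffer at pH 7.4; Probe or stimulus: 2,000 ms voltage steps to +40 mV from -80 mV; Compound: 10 µM final, single dose; Technique: automated perforated-patch voltage clamp using amphotericin B; Measure: percent change in steady-state +40 mV current, post- versus pre-compound; Benchmarks: negative controls; Replication: duplicates.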

[4] = biological target: Potassium voltage-gated channel subfamily KQT member 2 (Rattus norvegicus) (UniProt O88943); test: KCNQ2 channel inhibition, selectivity assay for KCNQ1 inhibitor project, cell-based (AID 651746;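 active means mean percent inhibition of the KCNQ2 thallium signal more than 5 SD above the buffer-only control wells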;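 on inhibition: 0% = buffer control wells and 100% = XE-991 inhibitor control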); details: KCNQ2 cells, FluxOR thallium flux fluorescence, at 10 µM; active compounds read high
[5] = biological target: Potassium voltage-gated channel subfamily E member 1 (Homo sapiens) + Potassium voltage-gated channel subfamily KQT member 1 (Homo sapiens) (UniProt P15382+P51787); test: KCNQ1/KCNE1 channel inhibition, selectivity assay for KCNQ1 inhibitor project, CHO-K1 cells, thallium flux, FluxOR (AID 652147;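 active means mean percent inhibition of duplicate wells above the buffer-only control mean plus 3 SD of those controls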;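 on inhibition: 0% = buffer only wells and 100% = XE-991 inhibitor control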); details: FluxOR thallium flux fluorescence, at 10 µM; active compounds read high
Outline: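 Assay system: KCNQ1/KCNE1 cells | Timing: FluxOR dye loading 90 min, compound exposure 20 min, both room temperature | Detection: Kinetic FluxOR thallium-sensitive fluorescence, 1 Hz sampling, 150 s post-stimulus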

Sequence of Potassium voltage-gated channel subfamily KQT member 1 (Homo sapiens) (P51787 whole entry, looked up): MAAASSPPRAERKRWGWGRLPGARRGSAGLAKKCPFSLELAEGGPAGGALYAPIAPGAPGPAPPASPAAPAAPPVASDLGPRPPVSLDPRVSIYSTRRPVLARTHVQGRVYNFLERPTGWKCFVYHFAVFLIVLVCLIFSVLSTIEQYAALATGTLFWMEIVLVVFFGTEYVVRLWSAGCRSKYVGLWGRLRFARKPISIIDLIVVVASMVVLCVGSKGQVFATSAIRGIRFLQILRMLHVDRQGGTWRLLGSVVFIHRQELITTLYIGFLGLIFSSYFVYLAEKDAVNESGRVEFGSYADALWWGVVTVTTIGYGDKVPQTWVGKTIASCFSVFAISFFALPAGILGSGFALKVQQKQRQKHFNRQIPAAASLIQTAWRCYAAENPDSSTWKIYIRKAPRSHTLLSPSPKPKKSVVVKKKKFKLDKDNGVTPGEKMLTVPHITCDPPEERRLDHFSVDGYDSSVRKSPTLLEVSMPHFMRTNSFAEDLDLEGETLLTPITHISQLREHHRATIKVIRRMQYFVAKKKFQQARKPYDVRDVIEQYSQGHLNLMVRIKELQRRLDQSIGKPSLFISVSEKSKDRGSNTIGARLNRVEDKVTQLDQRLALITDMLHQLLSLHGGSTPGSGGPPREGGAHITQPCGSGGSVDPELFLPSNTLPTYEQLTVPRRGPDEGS
Sequence of Potassium voltage-gated channel subfamily KQT member 2 (Rattus norvegicus) (O88943 whole entry, looked up): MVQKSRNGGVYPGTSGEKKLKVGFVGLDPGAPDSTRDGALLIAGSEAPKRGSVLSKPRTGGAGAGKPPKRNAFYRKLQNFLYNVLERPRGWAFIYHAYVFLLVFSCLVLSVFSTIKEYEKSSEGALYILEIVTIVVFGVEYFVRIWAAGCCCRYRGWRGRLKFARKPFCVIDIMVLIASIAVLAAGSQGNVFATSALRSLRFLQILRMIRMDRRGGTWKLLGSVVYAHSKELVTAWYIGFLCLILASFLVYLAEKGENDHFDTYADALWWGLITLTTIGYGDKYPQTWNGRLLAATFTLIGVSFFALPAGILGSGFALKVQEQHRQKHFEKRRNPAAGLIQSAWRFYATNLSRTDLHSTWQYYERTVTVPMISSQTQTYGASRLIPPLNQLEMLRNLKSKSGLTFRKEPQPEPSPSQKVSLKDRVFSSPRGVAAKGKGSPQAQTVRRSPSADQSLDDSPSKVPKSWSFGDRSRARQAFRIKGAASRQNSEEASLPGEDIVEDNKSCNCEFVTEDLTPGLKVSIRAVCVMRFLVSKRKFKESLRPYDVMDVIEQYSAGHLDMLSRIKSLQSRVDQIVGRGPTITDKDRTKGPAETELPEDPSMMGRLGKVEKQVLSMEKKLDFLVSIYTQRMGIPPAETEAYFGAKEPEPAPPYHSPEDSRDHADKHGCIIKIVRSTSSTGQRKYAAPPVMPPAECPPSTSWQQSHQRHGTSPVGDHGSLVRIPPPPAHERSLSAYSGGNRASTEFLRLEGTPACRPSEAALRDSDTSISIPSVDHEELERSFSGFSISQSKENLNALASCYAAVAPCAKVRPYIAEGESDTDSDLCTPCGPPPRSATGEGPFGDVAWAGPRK
Sequence of Potassium voltage-gated channel subfamily E member 1 (Homo sapiens) + Potassium voltage-gated channel subfamily KQT member 1 (Homo sapiens) (P51787 whole entry, looked up): as the sequence (P51787 whole entry, looked up) above

In the case of O=C(Nc1ccc(Cl)c(Cl)c1)N1CC=C(c2ccccc2)CC1, the inhibition [1] is reported as 122% (active), the fluorescence ratio (Tl flux) [2] is reported as 0.411 and the outcome [3] is reported as “inactive”. For the same compound, the inhibition [4] was 110% (active) and the inhibition [5] was 134% (active).

In the case of Cc1oc2c(F)c(F)c(F)c(F)c2c1S(=O)(=O)Nc1cccc(C(F)(F)F)c1, the inhibition [1] is reported as 0% [the number is a placeholder, only the call stands], the fluorescence ratio (Tl flux) [2] is reported as 0.531 and the outcome [4] is reported as “inactive”. The outcome [5] was “inactive”.

With COc1ccc(C(=O)NC2CCCc3c2cnn3-c2cccc(C)c2C)c(OC)n1 (stereo not drawn) the inhibition [1] was 132% (active), the fluorescence ratio (Tl flux) [2] was 0.296 (active) and the inhibition [4] was 127% (active). For the same compound, the inhibition [5] was 184% (active).

With COc1ccc(-c2csc3ncnc(N4CCN(S(=O)(=O)c5cccc(F)c5)CC4)c23)cc1 the inhibition [1] was 92.5% (active), the fluorescence ratio (Tl flux) [2] was 0.403 and the outcome [3] was “inactive”. The inhibition [4] was 77% (active) and the inhibition [5] was 122% (active).

For Cc1cc(C)cc(N(CC(=O)N2CC=C(c3ccccc3)CC2)S(=O)(=O)c2c(C)noc2C)c1, the inhibition [1] was 78% (active), the fluorescence ratio (Tl flux) [2] was 0.363 (active) and the inhibition [4] was 111% (active). The inhibition [5] was 84% (active).

With Cc1nc(Nc2ccc3c(c2)OCCO3)c2nnn(Cc3ccccc3Cl)c2n1 the inhibition [1] was 83% (active), the fluorescence ratio (Tl flux) [2] was 0.413 and the inhibition [4] was 96% (active). The inhibition [5] was 102% (active).

In the case of COc1ccc(-c2cc(C(F)(F)F)nc(S(C)(=O)=O)n2)cc1OC, the inhibition [1] is reported as 27% (active), the fluorescence ratio (Tl flux) [2] is reported as 0.445 and the outcome [4] is reported as “inactive”. The inhibition [5] was 77.5% (active).

With CC1CCC2(CC1)NC(=O)N(CC(=O)c1cccn1C)C2=O (stereo not drawn) the inhibition [1] was 31% (active), the fluorescence ratio (Tl flux) [2] was 0.503 and the outcome [4] was “inactive”. The outcome [5] was “inactive”.

With Cc1ccc(-c2noc(CC(c3ccccc3)c3ccccc3)n2)cc1 the inhibition [1] was 65.5% (active), the fluorescence ratio (Tl flux) [2] was 0.45 and the inhibition [4] was 77% (active). The inhibition [5] was 116% (active).

In the case of CC(C)OC(=O)C(C#N)c1nc2ccccc2nc1N1CCN(Cc2ccccc2)CC1 (stereo not drawn), the inhibition [1] is reported as 148% (active), the fluorescence ratio (Tl flux) [2] is reported as 0.382 and the inhibition [4] is reported as 100% (active). For the same compound, the outcome [5] was “inactive”.

In the case of O=C(CCN1c2ccccc2Sc2ccccc21)Nc1ccccc1, the inhibition [1] is reported as 164% (active), the fluorescence ratio (Tl flux) [2] is reported as 0.384 and the outcome [3] is reported as “inactive”. For the same compound, the inhibition [4] was 118% (active) and the inhibition [5] was 186% (active).

In the case of S=C(NCCCc1ccccc1)Nc1ccc(Br)cc1, the inhibition [1] is reported as 150% (active), the fluorescence ratio (Tl flux) [2] is reported as 0.591 and the outcome [3] is reported as “inactive”. For the same compound, the outcome [4] was “inactive” and the inhibition [5] was 76.5% (active).

With Cc1cccc(Nc2ccccc2C(=O)NCc2ccco2)c1C the inhibition [1] was 134% (active), the fluorescence ratio (Tl flux) [2] was 0.394 and the outcome [3] was “inactive”. For the same compound, the inhibition [4] was 101% (active) and the inhibition [5] was 198% (active).

With O=C(Nc1ccc2ccccc2c1)Nc1ccc2snnc2c1 the inhibition [1] was 41.5% (active), the fluorescence ratio (Tl flux) [2] was 0.539 and the outcome [4] was “inactive”. The outcome [5] was “inactive”.

In the case of CCOC(=O)c1ccc(NC(=O)Cn2cnc3cc(C)c(C)cc32)cc1, the inhibition [1] is reported as 60% (active), the fluorescence ratio (Tl flux) [2] is reported as 0.481 and the outcome [4] is reported as “inactive”. For the same compound, the inhibition [5] was 55% (active).

With CC1CCCN(C(C(=O)Nc2ccc(C(C)C)cc2)c2ccc3c(c2)OCO3)C1 (stereo not drawn) the inhibition [1] was 132% (active), the fluorescence ratio (Tl flux) [2] was 0.429 and the outcome [3] was “inactive”. For the same compound, the inhibition [4] was 99.7% (active) and the inhibition [5] was 164% (active).

In the case of CC(C(=O)NCC1CCCCC1)N(C)Cc1cccc(Cl)c1 (stereo not drawn), the inhibition [1] is reported as 62% (active), the fluorescence ratio (Tl flux) [2] is reported as 0.435 and the inhibition [4] is reported as 76% (active). For the same compound, the inhibition [5] was 84% (active).

In the case of CCC(=C/c1sc2ccc3ccccc3c2[n+]1C)/C=C1\Sc2ccc3ccccc3c2N1C, the inhibition [1] is reported as 57.5% (active), the fluorescence ratio (Tl flux) [2] is reported as 0.508 and the inhibition [4] is reported as 59% (active). For the same compound, the inhibition [5] was 64% (active).

With CNC(=O)c1ccsc1NC(=O)c1ccc(S(=O)(=O)N2CCc3ccccc32)cc1 the inhibition [1] was 97% (active), the fluorescence ratio (Tl flux) [2] was 0.446 and the inhibition [4] was 115% (active). The inhibition [5] was 170% (active).

For COc1ccc(S(=O)(=O)/N=C2\C=C(NS(=O)(=O)c3ccccc3)C(=O)c3ccccc32)cc1, the inhibition [1] was 31.5% (active), the fluorescence ratio (Tl flux) [2] was 0.44 and the outcome [4] was “inactive”. The outcome [5] was “inactive”.

In the case of COc1cc(NC(=O)c2ccccc2NS(=O)(=O)c2ccc(Cl)s2)cc(OC)c1, the inhibition [1] is reported as 102% (active), the fluorescence ratio (Tl flux) [2] is reported as 0.419 and the outcome [4] is reported as “inactive”. The outcome [5] was “inactive”.

In the case of Cc1cc2nc3c(=O)n(Cc4ccccc4)c(=O)[nH]c3nc2cc1N, the inhibition [1] is reported as 93% (active), the fluorescence ratio (Tl flux) [2] is reported as 0.332 (active) and the outcome [4] is reported as “inactive”. The inhibition [5] was 110% (active).

For O=C(NC(=S)Nc1ccccc1C(=O)O)c1ccc(-c2ccc(Br)cc2)o1, the inhibition [1] was 56% (active), the fluorescence ratio (Tl flux) [2] was 0.46 and the outcome [4] was “inactive”. For the same compound, the inhibition [5] was 78% (active).

For O=C(Nc1ccc(F)cc1)c1cccnc1N1CCOCC1, the inhibition [1] was 44% (active), the fluorescence ratio (Tl flux) [2] was 0.517 and the outcome [4] was “inactive”. For the same compound, the inhibition [5] was 53.5% (active).

With Cc1cccc(-n2cc(CN3CCN(C(=O)c4ncn[nH]4)CC3)c(-c3cccc(F)c3)n2)c1 the inhibition [1] was 45.5% (active), the fluorescence ratio (Tl flux) [2] was 0.435 and the outcome [4] was “inactive”. The outcome [5] was “inactive”.

For Cc1ccccc1OCC(=O)Nc1ccc(N2CCN(C(=O)C(C)C)CC2)c(Cl)c1, the inhibition [1] was 57.5% (active), the fluorescence ratio (Tl flux) [2] was 0.503 and the inhibition [5] was 51% (active).

For CC(=O)N1CCCc2cc(S(=O)(=O)N3CCCC(C(=O)N4CCN(c5cccc(Cl)c5)CC4)C3)ccc21 (stereo not drawn), the inhibition [1] was 126% (active), the fluorescence ratio (Tl flux) [2] was 0.436 and the inhibition [4] was 134% (active). For the same compound, the inhibition [5] was 140% (active).

Source: PubChem BioAssay
